The values below come from ChEMBL document CHEMBL1147187, “Design and synthesis of new potent dipeptidyl peptidase IV inhibitors with enhanced ex vivo duration” (Bioorg Med Chem, 2007).

Molecules are shown by their SMILES. Calls of active or inactive are those of the source. No cut-off for these calls is given here.

Series [1] deals with Dipeptidyl peptidase 4 (Rattus norvegicus) (UniProt P14740). Put plainly: Ex vivo inhibition of DPP4 in Sprague-Dawley rat plasma at 1 mg/kg, po after 6 hrs. Further details: dose 1 mg/kg. The format is organism-based. Put shortly: (§1)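 Male SD rats, 6–7 weeks old, fasted at least 8 h, given a single oral dose of 1 mg/kg in 0.5% methyl cellulose. Jugular vein blood taken before dosing and serially to 10 h (12 h in the species comparison). Plasma mixed with substrate (50 µL of 60 µM Gly-Pro-AMC). Initial fluorescence rate over 15 min at 37 °C; % inhibition is relative to basal activity.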

For series [2] the target is unchanged. Put plainly: Ex vivo inhibition of DPP4 in Sprague-Dawley rats plasma at 1 mg/kg, po after 10 hrs. The class given is organism-based. The arrangement: dose 1 mg/kg. The procedure, abridged: as §1
A short description of series [3]: Stability in Tris buffer at pH 7.4 after 24 hrs. The class given is physicochemical. The conditions noted are these: read-out: Stability. The procedure, abridged:
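Remaining percentage measured after incubation in 100 mM Tris buffer, pH 7.4, at room temperature for 24 h.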

Series [4] has as its system Rattus norvegicus. The series is described as follows: Suppression of glucose level in Sprague-Dawley rats at 1 mg/kg, po administered 30 mins prior to glucose by glucose tolerance test after 12 hrs. The format is functional, organism-based. The arrangement: dose 1 mg/kg. The procedure, abridged: (§2)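 Male SD rats (364–473 g), fasted at least 20 h, given vehicle (0.5% methyl cellulose) or 1 mg/kg orally at −0.5 h. Oral glucose 1 g/kg given at 0, 6 and 12 h. Tail-vein blood collected into heparinized tubes from −0.08 h to 14 h. Plasma glucose measured by glucose oxidase–peroxidase dye method.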

For series [5], the system named is Rattus norvegicus. Put plainly: Suppression of glucose level in Sprague-Dawley rats at 1 mg/kg, po administered 30 mins prior to glucose by glucose tolerance test. The class given is functional, organism-based. The arrangement: dose 1 mg/kg. The procedure, abridged: as §2
The target of series [6] is Dipeptidyl peptidase 4 (Rattus norvegicus) (UniProt P14740). Put plainly: Ex vivo inhibition of DPP4 in Sprague-Dawley rats plasma at 1 mg/kg, po after 12 hrs. Further details: dose 1 mg/kg. The class given is organism-based. Put shortly:
as §1

Another series has as its system Canis familiaris. The series is described as follows: Ex vivo inhibition of DPP4 in Beagle dog at 1 mg/kg, po after 12 hrs. The format is functional. The conditions noted are these: Canis lupus familiaris. The procedure, abridged:
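Male beagle dogs (11–15 kg) and male cynomolgus monkeys (3.5–6 kg), fasted 8 h, given a single oral dose of 1 mg/kg in 0.5% methyl cellulose. Femoral vein blood taken before dosing and at 12 h. Plasma DPP-IV activity measured as the initial rate of Gly-Pro-AMC cleavage (fluorescence, ex 355/em 460 nm, 37 °C); % inhibition is relative to basal activity.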

Series [7] has as its system Rattus norvegicus. Put plainly: Suppression of glucose level in Sprague-Dawley rats at 1 mg/kg, po administered 30 mins prior to glucose by glucose tolerance test after 6 hrs. The class given is functional, organism-based. The arrangement: dose 1 mg/kg. The procedure, abridged: as §2
The test system of a further series is Cynomolgus monkey. Put plainly: animal or person. The conditions noted are these: Macaca fascicularis, po, 12 h, read-out: Inhibition.

As a reminder, the inhibition is the relative decrease from the control value, in per cent.

Dipeptidyl peptidase 4 (Rattus norvegicus), sequence (P14740 whole entry, looked up): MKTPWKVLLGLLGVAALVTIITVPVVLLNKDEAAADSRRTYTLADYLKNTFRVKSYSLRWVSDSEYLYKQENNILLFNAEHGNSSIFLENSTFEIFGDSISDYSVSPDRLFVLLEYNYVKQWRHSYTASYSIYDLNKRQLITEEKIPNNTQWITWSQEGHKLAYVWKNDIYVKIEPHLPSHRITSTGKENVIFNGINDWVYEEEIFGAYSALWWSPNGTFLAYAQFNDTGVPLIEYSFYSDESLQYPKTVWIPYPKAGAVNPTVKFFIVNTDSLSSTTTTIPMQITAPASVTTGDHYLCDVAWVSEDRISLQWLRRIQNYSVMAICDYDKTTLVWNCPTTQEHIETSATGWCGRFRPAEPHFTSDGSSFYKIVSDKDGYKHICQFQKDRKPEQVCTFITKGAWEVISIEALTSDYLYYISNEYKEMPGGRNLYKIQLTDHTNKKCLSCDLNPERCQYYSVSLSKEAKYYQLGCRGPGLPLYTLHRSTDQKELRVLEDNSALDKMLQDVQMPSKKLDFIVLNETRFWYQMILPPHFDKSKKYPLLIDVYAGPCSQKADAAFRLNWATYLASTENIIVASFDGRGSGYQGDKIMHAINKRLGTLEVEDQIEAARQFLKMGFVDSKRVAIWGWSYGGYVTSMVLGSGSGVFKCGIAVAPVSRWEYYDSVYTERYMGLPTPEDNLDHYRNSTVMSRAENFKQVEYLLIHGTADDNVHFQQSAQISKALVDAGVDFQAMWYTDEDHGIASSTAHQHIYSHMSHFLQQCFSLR

In series [1], `C=CC[C@@H]1CN[C@H](C(=O)N2CCC[C@H]2C#N)C1` displayed an inhibition of 38%.

Take `N#C[C@@H]1CCCN1C(=O)[C@@H]1C[C@H](C(=O)N2CCCCCCC2)CN1`: the inhibition in series [1] was determined as 63%.

Regarding `C[C@@H]1N[C@H](C(=O)N2CCC[C@H]2C#N)C[C@@H]1C(=O)N1CCSCC1`, the inhibition worked out at 92% in series [1] and 85% in series [2].

On to `C[C@@H]1N[C@H](C(=O)N2CCC[C@H]2C#N)C[C@@H]1C(=O)N(C)C`, for which the remaining at 24 h in series [3] worked out at 92%. In addition, the inhibition in series [1] amounted to 95%; in series [6], 81%; in series [2], 84%. The result with Rattus norvegicus [4], in the series on Rattus norvegicus [5] and in the series on Rattus norvegicus [7] was Active. The inhibition in vivo at 1 mg/kg with Canis familiaris came out at 98%; with Cynomolgus monkey, 93%.

As to `N#C[C@@H]1CCCN1C(=O)[C@@H]1CCCN1`, the inhibition in series [1] was found to be 20%.

`C[C@@H]1N[C@H](C(=O)N2CCC[C@H]2C#N)C[C@@H]1C(=O)N1CCCC1`: the inhibition in series [1] is 94%; in [6] it was 82%; in series [2], 88%. Moreover, the inhibition in vivo at 1 mg/kg in the series on Canis familiaris and in the series on Cynomolgus monkey was 95% each time.

Regarding `N#C[C@@H]1CCCN1C(=O)[C@@H]1C[C@H](CO)CN1`, the inhibition in [1] came out at 64%.

Compound `CCN(CC)C(=O)[C@@H]1CN[C@H](C(=O)N2CCC[C@H]2C#N)C1` displayed an inhibition in series [1] of 43%.

As for `N#C[C@@H]1CCCN1C(=O)[C@@H]1C[C@H](C(=O)N2CCC2)CN1`, the inhibition in series [1] came out at 77%; in series [2] it was 46%.

In series [1], `N#C[C@@H]1CCCN1C(=O)[C@@H]1C[C@H](CCO)CN1` showed an inhibition of 64%.

Consider `CN(C)C(=O)[C@@H]1CN[C@H](C(=O)N2CCC[C@H]2C#N)C1`, for which the remaining at 24 h in series [3] was determined as 52%. Also, the results for the inhibition in series [1], in series [6] and in series [2] were 76%, 24% and 52%, respectively. Besides, the inhibition in vivo at 1 mg/kg in the series on Canis familiaris turned out to be 45%; with Cynomolgus monkey, 44%.

On to `C[C@@H]1N[C@H](C(=O)N2CCC[C@H]2C#N)C[C@@H]1C(=O)N1CCC1`, for which the inhibition was 94% in series [1] and 88% in series [2].

`N#C[C@@H]1CCCN1C(=O)[C@@H]1C[C@H](CC(=O)O)CN1` had an inhibition in series [1] of 58%.

Turning to `CNC(=O)[C@@H]1CN[C@H](C(=O)N2CCC[C@H]2C#N)C1`, the figures for the inhibition in [1] and in series [2] were 75% and 28%, respectively.

On to `N#C[C@@H]1CCCN1C(=O)[C@@H]1C[C@H](C(=O)N2CCSCC2)CN1`, for which the inhibition in [1] was determined as 72%; in series [2], 19%.

`CN(C)C(=O)CC[C@@H]1CN[C@H](C(=O)N2CCC[C@H]2C#N)C1` registered an inhibition in series [1] of 58%.

In the case of `C[C@@H]1N[C@H](C(=O)N2CCC[C@H]2C#N)C[C@@H]1C(=O)N1CCOCC1`, the inhibition in series [1] came to 94%; in [2], 85%. The values for the inhibition in vivo at 1 mg/kg with Canis familiaris and in the series on Cynomolgus monkey were 98% and 90%, respectively.

Regarding `N#C[C@@H]1CCCN1C(=O)[C@@H]1C[C@H](C(=O)N2CCCCCC2)CN1`, in series [1], the inhibition turned out to be 68%.

As for `CCCNC(=O)[C@@H]1CN[C@H](C(=O)N2CCC[C@H]2C#N)C1`, the figures for the inhibition in [1] and in series [2] were 59% and 21%, respectively.

Turning to `CCN(C)C(=O)[C@@H]1CN[C@H](C(=O)N2CCC[C@H]2C#N)C1`, the inhibition in series [1] is 71%; in [2], 34%.

`N#C[C@@H]1CCCN1C(=O)[C@@H]1C[C@H](C(=O)N2CCOCC2)CN1`: the results for the inhibition in [1] and in series [2] were 73% and 44%, respectively.

On to `CCNC(=O)[C@@H]1CN[C@H](C(=O)N2CCC[C@H]2C#N)C1`, for which the inhibition in series [1] is 60%; in series [2], 19%.

`CCC[C@@H]1CN[C@H](C(=O)N2CCC[C@H]2C#N)C1` gave an inhibition in series [1] of 50%.

Take `C[C@@H]1N[C@H](C(=O)N2CCC[C@H]2C#N)C[C@@H]1C(=O)N1Cc2ccccc2C1`: the values for the inhibition in series [1], in [6] and in series [2] were 86%, 71% and 77%, respectively. For the same compound, the inhibition in vivo at 1 mg/kg in the series with Canis familiaris came out at 16%.

In the case of `C[C@@H]1N[C@H](C(=O)N2CCC[C@H]2C#N)C[C@@H]1C(=O)N1CCCCC1`, the inhibition in series [1] came to 91%; in [2], 81%.

In series [1], `CN(C)C(=O)C[C@@H]1CN[C@H](C(=O)N2CCC[C@H]2C#N)C1` showed an inhibition of 66%.

Consider `N#C[C@@H]1CCCN1C(=O)[C@@H]1C[C@H](C(=O)N2CCCCC2)CN1`, for which the inhibition is 84% in series [1] and 50% in [2].

As to `CCN(C)C(=O)[C@H]1C[C@@H](C(=O)N2CCC[C@H]2C#N)N[C@H]1C`, the inhibition in series [1] turned out to be 92%; in series [6], 74%; in series [2], 79%. Further, the inhibition in vivo at 1 mg/kg in the series with Canis familiaris was determined as 89%; in the series with Cynomolgus monkey, 95%.

For the compound `N#C[C@@H]1CCCN1C(=O)[C@@H]1C[C@H](C(=O)N2CCCC2)CN1`, the inhibition in [1] stood at 85%; in [2], 40%.

On to `N#C[C@@H]1CCCN1C(=O)[C@@H]1C[C@H](C(N)=O)CN1`, for which the results for the inhibition in [1] and in series [2] were 47% and 20%, respectively.
